Measured values collected from several papers.
Each line is one published result; the experiments were not run side by side.
Target: 3-phosphoinositide-dependent protein kinase 1 (PDPK1, Homo sapiens, UniProt O15530)
Action: inhibitor
Residues used in one study (O15530 1-556): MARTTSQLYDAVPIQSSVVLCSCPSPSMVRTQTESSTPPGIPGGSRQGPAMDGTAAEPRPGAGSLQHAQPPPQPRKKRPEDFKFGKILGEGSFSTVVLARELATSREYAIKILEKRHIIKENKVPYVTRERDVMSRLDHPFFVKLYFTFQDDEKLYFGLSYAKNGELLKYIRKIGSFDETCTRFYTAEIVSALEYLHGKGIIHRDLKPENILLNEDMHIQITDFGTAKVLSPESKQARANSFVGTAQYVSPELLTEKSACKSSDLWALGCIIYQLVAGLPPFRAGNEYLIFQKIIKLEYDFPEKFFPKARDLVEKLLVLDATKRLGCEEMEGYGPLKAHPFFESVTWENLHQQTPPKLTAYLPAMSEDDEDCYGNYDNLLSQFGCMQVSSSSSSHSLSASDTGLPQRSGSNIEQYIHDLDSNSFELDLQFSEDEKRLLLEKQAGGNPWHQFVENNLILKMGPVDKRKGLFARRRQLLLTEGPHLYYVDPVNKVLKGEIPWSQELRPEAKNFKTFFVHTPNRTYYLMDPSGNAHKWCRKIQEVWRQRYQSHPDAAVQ

| Structure (SMILES) | effect on | method | tested at | inhibition |
| --- | --- | --- | --- | --- |
| Nc1ncc2cc(-c3c(Cl)cccc3-c3cccnc3)c(N3C[C@@H]4[C@@H](N)[C@@H]4C3)nc2n1 | enzyme activity | FRET | 25 µM | 0% |
| CNC(=O)c1cc(Oc2ccc(NC(=O)Nc3ccc(Cl)c(C(F)(F)F)c3)cc2)ccn1 | enzyme activity | – | 0.3 µM | -2% |
| COc1cc(C[C@H]2C(=O)OC[C@@H]2Cc2ccc(OC)c(OC)c2)ccc1O | enzyme activity | ADP detection | 100 µM | 18.6% |
| Cc1ccc(Nc2nccc(N(C)c3ccc4c(C)n(C)nc4c3)n2)cc1S(N)(=O)=O | enzyme activity | – | 0.3 µM | 5% |
| c1ccc(CNc2nc(N3CCOc4ccccc43)nc3c2CCCC3)cc1 | target engagement in cells | chemoproteomics | 20 mM | -11.8% |
| CS(=O)(=O)Nc1cccc(-c2csc(NC(=O)CSc3nc4nccnc4c(=O)n3CCc3ccccc3)n2)c1 | enzyme activity | – | 10 µM | 7% |
| COc1cccc2c(NCc3ccccc3)nc(-n3c(N)nc4ccccc43)nc12 | target engagement in cells | chemoproteomics | 20 mM | -5.3% |
| CSc1nc(C)c(-c2ccnc(Nc3ccc(N4CCOCC4)cc3)c2)[nH]1 | enzyme activity | – | 10 µM | 41.3% |
| CN1CC(Oc2cnc(C#N)cc2-c2ccn3nc(NC(=O)C4CC4)cc3c2)C1 | enzyme activity | – | 1 µM | 12% |
| COc1cc2ncnc(Nc3ccc(Oc4ccccc4)cc3C)c2cc1OC | enzyme activity | – | 1 µM | -2% |
| CN(C)C1CCN(CC#Cc2nn(C3CCCC3)c3nc(NCc4ccccc4)ncc23)C1 (centres unmarked) | enzyme activity | FRET | 10 µM | 3% |
